A selection: hits, their analogues and other compounds. The true share with any hit is near 2.9%.
Cneo AK release: causes C. neoformans cell lysis. adenylate kinase release luminescence, 4 h; normalised: neutral wells 0, clomiphene wells 100. lysis activity, % at 15 µM. 0.2% of 360,000 active. AID 651654;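 active = mean lysis activity across replicates of at least 80%, whatever share of replicates individually reach that level; inactive = mean lysis activity below 80%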
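Material: C. neoformans cells; Schedule: 4 h static compound exposure, 37 °C, read 1 h post-reagent; Measured by: adenylate kinase release luminescence; Read-out: signal increase indicating cell lysis; Controls: Clomiphene as positive lysis control.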
Env fusion inh: HIV envelope-mediated fusion inhibition | AID 651610 | HeLa-JRFL Env/CEM21 cell fusion, luciferase | 1.1% of 360,000 active | inhibition, % at 12.3 µM;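 active = mean replicate inhibition score of at least 50 and every replicate individually at or above 50; inconclusive = only one of the two criteria met; inactive = mean below 50 and not all replicates reaching 50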;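 also: 0% = plate neutral controls and 100% = maraviroc near 300 nM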
PAX8 reporter: lowers PAX8-driven luciferase in RMG-I cells. RMG-I TPO-luciferase reporter, SteadyGlo, 24 h. inhibition, % at 12.6 µM. 1.2% of 360,000 active. AID 652154;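 active = mean replicate inhibition at least 60% with every replicate also reaching 60%; inconclusive = only one of the two criteria is met; inactive = mean below 60% and not all replicates reaching 60%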;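 also: luciferase light reporting Pax8 driven TPO promoter activity; plate controls were median of neutral control wells for no effect and mitoxantrone controls for full effect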
dFosB activator: enhances mouse delta FosB homodimer DNA binding. P13346. purified delta FosB, TAMRA-CDK5 oligo fluorescence polarization; percent of positive-control signal above neutral wells. AID 493131. activation, % at 25 µM. 0.99% of 340,000 active;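 active = mean activation above about 17%, with every replicate also reaching it, limit read from the data, passing the limit was not always enough; inconclusive = only one of the two conditions met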
INS-1E GSIS act: primary screen for activators of insulin secretion dependent on glucose, INS-1E cells, GLuc reporter luminescence | 0.61% of 370,000 active | INS-1E GLuc reporter insulin secretion, 2-3 h | activation, % at 16.6 µM;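 active = lowest replicate activation of at least 40%, so every replicate reaches that level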;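 also: 0% = median of neutral control wells and 100% = median of IBMX positive control wells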
CDK5 inh: inhibitors of human CDK5/p35 kinase; Q00535+Q15078; Recombinant CDK5/p35, ADP-Glo luminescence, 60 min; inhibition, % at 10 µM; 0.01% of 330,000 active; AID 488839;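 active = highest replicate inhibition of at least 50% and at least 75% of replicates reaching 50%; inconclusive = only one of the two criteria met; inactive = both criteria failed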;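 also: plate controls were DMSO neutral control for no effect and GW8510 at 10 µM for full effect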
Target sequence (Q00535 whole entry, looked up): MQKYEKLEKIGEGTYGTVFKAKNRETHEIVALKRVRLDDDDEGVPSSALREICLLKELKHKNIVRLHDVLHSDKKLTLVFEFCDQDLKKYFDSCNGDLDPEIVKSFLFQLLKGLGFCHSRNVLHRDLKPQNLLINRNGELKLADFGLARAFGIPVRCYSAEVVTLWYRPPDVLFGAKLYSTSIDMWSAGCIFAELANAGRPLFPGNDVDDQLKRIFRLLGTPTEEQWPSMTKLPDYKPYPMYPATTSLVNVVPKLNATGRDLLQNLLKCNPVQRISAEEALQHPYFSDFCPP
Target sequence (Q15078 whole entry, looked up): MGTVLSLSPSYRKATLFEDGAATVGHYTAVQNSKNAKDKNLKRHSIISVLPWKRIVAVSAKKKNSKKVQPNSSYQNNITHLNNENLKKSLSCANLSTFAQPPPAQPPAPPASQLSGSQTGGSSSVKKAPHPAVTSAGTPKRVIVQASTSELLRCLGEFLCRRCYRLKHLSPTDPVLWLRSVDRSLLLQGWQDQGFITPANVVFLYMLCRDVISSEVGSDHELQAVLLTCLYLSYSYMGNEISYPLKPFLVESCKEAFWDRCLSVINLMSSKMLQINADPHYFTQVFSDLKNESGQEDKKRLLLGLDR
The depositor's hits bear a star; i = inactive; u = inconclusive; x = no result given; [ ] = another dose, or the depositor's remark.

SMILES	Cneo AK release	Env fusion inh	PAX8 reporter	dFosB activator	INS-1E GSIS act	CDK5 inh
COC(=O)[C@@H]1[C@@H](CO)[C@@H]2Cn3c(ccc(-c4cccc(OC)c4)c3=O)[C@H]1N2CC1CC1	-3	x	x	x	21	x
N#Cc1cccc(-c2ccc([C@@H]3[C@@H](CO)N4CCCCN(C(=O)Cc5ccccc5)C[C@@H]34)cc2)c1	1	x	-2	x	6	x
O=C(Cc1ccccc1)N1C[C@H]2[C@@H](c3ccccc31)[C@H](CO)N2Cc1ccccc1	1	x	19	x	-6	x
Cc1cccc(-n2c(O)c(C=Nc3ccc(S(N)(=O)=O)cc3)c(=O)[nH]c2=O)c1	x	7	5	-10	1	0
CN1C[C@@H]2N[C@H](C1)C2c1ccc(Br)cc1 (stereo partly drawn)	x	x	x	x	-6	x
COc1nc(NC(C)C)nc(NC(C)C)n1	-4	x	x	1	69*	0
Cc1cccc(S(=O)(=O)N2[C@@H]3c4ccc(-c5ccc(F)cc5)c(=O)n4C[C@H]2[C@H](CO)[C@H]3C(=O)O)c1	x	-2[16.7 µM]	x	x	2	x
C/C=C/c1ccc(C2[C@@H]3CN(C(=O)C4CCOCC4)C[C@H]2N3)cc1 (stereo partly drawn)	x	x	-10	x	10	x
O=C1CNC[C@@H]2[C@H](c3ccc(Br)cc3)[C@@H](CO)N12	x	x	-27	x	7	x
C[C@@H]1O[C@@H](O[C@H]2C[C@@H](O)[C@]3(CO)[C@@H]4C(CC[C@]3(O)C2)[C@@]2(O)CC[C@H](C3COC(=O)C3)[C@@]2(C)C[C@H]4O)[C@H](O)[C@H](O)[C@H]1O (stereo partly drawn)	-1	5	86*	7	x	1
COC(=O)C1=C(c2ccc(F)cc2OCc2ccccc2)C[C@@H]2CC[C@H]1N2C(=O)NCc1ccc(C)cc1	7	30	102*	1	-33	0
Cc1ccccc1-[n+]1c(-c2ccccc2)cc(-c2ccccc2)cc1-c1ccccc1	-4	68*	95*	2	-33	0
COC(=O)C1=C(c2ccc(F)cc2OCc2ccccc2)C[C@@H]2CC[C@H]1N2C(=O)NCCCc1ccccc1	-2	13	-2	0	-14	0
O=C(NC(=C(Cl)Cl)P(=O)(c1ccccc1)c1ccccc1)c1ccccc1	1	x	108*	-10	x	1
Cc1cccc(NC(=O)CSc2nnc([C@@H](N)Cc3c[nH]c4ccccc34)o2)c1C	-7	55*	x	-7	x	0
O=c1[nH]c2ccccc2n1C1CCN(C(CCc2ccccc2)c2nnnn2C2CCCCC2)CC1 (stereo not drawn)	-16	-28	0	x	-18	x
O=C(O)CCC(=O)NCCC1=c2ccccc2=N/C1=C\c1c(O)n(Cc2ccc(F)cc2)c(=S)[nH]c1=O	11	6	62*	-2	-4	-1
CCn1c(O)c(C=Nc2ccc(S(N)(=O)=O)cc2)c(=O)[nH]c1=S	x	x	14	20*	44	-3
O=C(O)[C@@H]1[C@@H](CO)[C@@H]2Cn3c(ccc(C4=CCCC4)c3=O)[C@H]1N2C(=O)Cc1ccccn1	-4	x	x	x	8	x
CCCN1[C@@H]2c3ccc(-c4ccc(F)cc4)c(=O)n3C[C@H]1[C@H](CO)[C@H]2C(=O)OC	0	x	8	x	5	x
COc1cc2c(c(OC)c1OC)-c1ccc(O)c(=O)cc1C(NC(C)=O)CC2 (stereo not drawn)	-1	-170	85*	-6	-3	3
O=c1[nH]c2ccccc2n1C1CCN(CCCC(c2ccc(F)cc2)c2ccc(F)cc2)CC1	7	40	57	28*	x	0
CC(=O)c1ccc2c(c1)C1C(Cl)C(Sc3ccccc3[N+](=O)[O-])CC1C(c1ccccc1[N+](=O)[O-])N2 (stereo not drawn)	0	-144	63*	-15	x	-1
CCn1c(O)c(C=Nc2ccc(S(N)(=O)=O)cc2)c(=O)n(CC)c1=S	x	25	15	19*	x	0
c1cc(-c2ccc(C3[C@H]4CNC[C@@H]3N4CC3CC3)cc2)ccn1 (stereo partly drawn)	x	x	-20	x	15	x
SMILES	Cneo AK release	Env fusion inh	PAX8 reporter	dFosB activator	INS-1E GSIS act	CDK5 inh
O=c1[nH]c2ccccc2n1C1CCN(C(c2nnnn2Cc2ccccc2)C2CC2)CC1 (stereo not drawn)	-10	33	86*	x	-25	x
CC1=CC(C)CC(C)OC(=O)CC(c2ccc(O)cc2)NC(=O)C(Cc2c(Br)[nH]c3ccccc23)N(C)C(=O)C(C)NC(=O)C(C)C1 (stereo not drawn)	x	81*	102*	-9	-12	-2
COc1ccc(Cc2nccc3cc(OC)c(OC)cc23)cc1OC	-1	57*	20	-5	29	2
CCC(C)(C)n1nnnc1C(c1cccs1)N1CC=C(c2ccc(F)cc2)CC1 (stereo not drawn)	0	96*	x	-4	17	1
O=C1C(=O)c2ccccc2-c2ccccc21	-6	91*	u	-5	-18	0
O=C([C@H]1N[C@H]2c3cccc(=O)n3C[C@H]2[C@@H]1CO)N1CCCCC1	x	x	x	x	3	x
CCCCn1c(=O)c(C(=O)Nc2ncccc2C)c(O)c2ccccc21	-5	u	-5	-28	x	0
CC(N)C(=O)NC1C2C(=C(O)CC(O)C2O)C(=O)OC1(C)C(Cl)Cl (stereo not drawn)	x	99*	121*	5	-18	1
Cc1ccccc1-c1ccc([C@@H]2[C@H]3CN(C(=O)Cc4ccccn4)CCCCN3[C@H]2CO)cc1	0	x	-8	x	-4	x
O=c1[nH]c2ccccc2n1C1CCN(C(CCc2ccccc2)c2nnnn2Cc2ccccc2)CC1 (stereo not drawn)	0	66*	108*	x	-15	x
CCC1CN2CCc3cc(OC)c(OC)cc3C2CC1CC1NCCc2c1[nH]c1ccc(O)cc21 (stereo not drawn)	x	73*	101*	29*	-7	2
O=C(O)[C@H]1[C@H](CO)[C@H]2Cn3c(ccc(-c4ccccc4)c3=O)[C@@H]1N2CC1CCCCC1	-2	x	-10	x	6	x
CNc1ccc2nc3ccccc3[n+](C)c2c1	-3	-6	65*	-213	-34	5
COc1cc2c(ccc3c4cc(OC)c(OC)cc4c[n+](C)c23)cc1O	x	5	75*	33*	x	1
CCCN1[C@@H]2c3cccc(=O)n3C[C@H]1[C@H](CO)[C@H]2C(=O)N(C)C	-1	-9[16.7 µM]	x	x	2	x
O=P(NC(c1ccccc1)c1ccccc1)(Oc1ccccc1)Oc1ccccc1	1	26	-24	-10	40*	x
O=C(O)[C@@H]1[C@@H](CO)[C@@H]2Cn3c(ccc(-c4ccccc4)c3=O)[C@H]1N2C(=O)C1CCCCC1	2	x	-12	x	0	x
COC(=O)C1=C(c2ccc(F)cc2OCc2ccccc2)C[C@@H]2CC[C@H]1N2C(=O)NC1Cc2ccccc2C1	-1	57*	89*	-3	-25	0
CCc1ccc(N2C(=O)NC(=O)C(CCc3ccncc3)(CCc3ccncc3)C2=O)cc1	x	9	15	-4	29	0
